Laboratory results published in PMC5291243 (Nucleic Acids Research, 2016).
Non-standard residues stand in square brackets, D forms with d. No end group written: not given here. Lys(Me3) = C[N+](C)(C)CCCC[C@H](N)C(=O)O; pT = C[C@@H](OP(=O)(O)O)[C@H](N)C(=O)O

What was measured:
RPE-1 cells = experiment: Confocal fluorescence microscopy of Haspin inhibitor-treated RPE-1 cells; format: cell-based; conditions: 24 h
How it was run: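 RPE-1 cells were grown on glass coverslips in DMEM/F12 with 10% FCS to 70% confluence. They were treated 24 h with the Haspin inhibitor from a 500 μM DMSO stock; controls got solvent only. Cells were fixed in 4% formaldehyde, permeabilized in 0.5% Triton X-100, and immunostained for DIDO, ING1 and H3K4me3, with DAPI counterstain. Single confocal layers were imaged with sequential excitation.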

[1] = molecular target: DIDO PHD finger (aa 260–325) (UniProt Q9BTC0); experiment: other fluorescence titration
Sequence of DIDO PHD finger (aa 260–325) (Q9BTC0 260-325): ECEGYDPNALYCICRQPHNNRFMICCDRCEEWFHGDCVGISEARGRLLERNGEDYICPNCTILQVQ

ING1 PHD finger [2] = molecular target: T1, ING1 PHD finger (Homo sapiens, UniProt Q9UK53); experiment: 1H,15N HSQC NMR titration; format: binding; conditions: 298K, peptide aa 1–12 of H3
T1 sequence (Q9UK53 200-279 isoform Q9UK53-2): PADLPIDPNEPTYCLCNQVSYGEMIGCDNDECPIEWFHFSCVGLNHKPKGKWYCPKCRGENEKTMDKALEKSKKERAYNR

ING1 PHD finger [3] = molecular target: ING1 PHD finger (UniProt Q9UK53); experiment: histone peptide microarray; conditions: reference: H3K4me3 peptide
Taf3 PHD finger [4] = molecular target: Taf3 PHD finger (UniProt Q5HZG4); experiment: histone peptide microarray; conditions: reference: H3K4me3 peptide
Rag2 PHD finger [5] = molecular target: Rag2 PHD finger (UniProt P21784); experiment: histone peptide microarray; conditions: reference: H3K4me3 peptide
BPTF PHD finger [6] = molecular target: BPTF PHD finger (UniProt Q12830); experiment: histone peptide microarray; conditions: reference: H3K4me3 peptide
PHF8 PHD finger [7] = molecular target: PHF8 PHD finger (UniProt Q9UPP1); experiment: histone peptide microarray; conditions: reference: H3K4me3 peptide
DIDO PHD finger [8] = molecular target: DIDO PHD finger (UniProt Q9BTC0); experiment: histone peptide microarray; conditions: reference: H3K4me3 peptide
Rag2 PHD finger [9] = molecular target: Rag2 PHD finger (UniProt P21784); experiment: biotin-peptide pull-down of GST-reader, anti-GST blot; conditions: reference: H3K4me3 peptide
ING1 PHD finger [10] = molecular target: ING1 PHD finger (UniProt Q9UK53); experiment: as above; conditions: reference: H3K4me3 peptide; sites T3
[11] = molecular target: KDM4A double Tudor domain (DTD) (UniProt O75164); experiment: as above; conditions: reference: H3K4me3 peptide; sites T3
Taf3 PHD finger [12] = molecular target: Taf3 PHD finger (UniProt Q5HZG4); experiment: as above; conditions: reference: H3K4me3 peptide; sites T3
BPTF PHD finger [13] = molecular target: BPTF PHD finger (UniProt Q12830); experiment: as above; conditions: reference: H3K4me3 peptide; sites T3
PHF8 PHD finger [14] = molecular target: PHF8 PHD finger (UniProt Q9UPP1); experiment: as above; conditions: reference: H3K4me3 peptide; sites T3
DIDO PHD finger [15] = molecular target: DIDO PHD finger (UniProt Q9BTC0); experiment: as above; conditions: reference: H3K4me3 peptide; sites T3
ING1 PHD finger [16] = molecular target: ING1 PHD finger (UniProt Q9UK53); experiment: in vitro peptide binding, probably NMR titration; conditions: reference: H3K4me3 peptide (reference implied); sites T3,T6
[17] = molecular target: T2, PHF8 PHD finger (aa 37–106) (UniProt Q9UPP1 37-106, uniformly 15N-labelled for NMR); experiment: other fluorescence titration
T2 sequence (looked up): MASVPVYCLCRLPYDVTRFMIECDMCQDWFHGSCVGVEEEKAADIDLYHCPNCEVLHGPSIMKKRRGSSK

Molecule: CCCNc1ccc2ncc(-c3ccc4[nH]ncc4c3)n2n1 [CHR6494]
- DIDO and ING1 attachment to chromatin (RPE-1 cells; 1 μM): only a portion of these proteins remained attached to chromatin
- H3T3ph level in prophase (RPE-1 cells; 1 μM): pronounced reduction of H3T3ph in prophase
- DIDO and ING1 localization on chromatin (RPE-1 cells; 2 μM): co-localization of DIDO and ING1 on poorly condensed H3K4me-positive chromatin
- completion of mitosis (RPE-1 cells; 2 μM): unable to complete mitosis

Molecule: H3K4me3 peptide (aa 1–12 of H3) (from UniProt P68431 2-13)
- Kd [1]: 1.1 µM

Molecule: H3K4me3T6ph peptide (aa 1–12 of histone H3) (from UniProt P68431 2-13)
- Kd [1]: 5.5 µM

Molecule: H3T3phK4me3T6ph: triple PTM-containing peptide
- CSPs / binding to ING1 PHD finger (ING1 PHD finger [2]): markedly reduced

Molecule: histone H3 1-20 (from UniProt P68431) H3K4me3T6ph peptide
- binding against the reference (ING1 PHD finger [3]; sites T6): weaker
- binding against the reference (Taf3 PHD finger [4]; sites T6): weaker
- binding against the reference (Rag2 PHD finger [5]; sites T6): weaker
- binding against the reference (BPTF PHD finger [6]; sites T6): weaker
- binding against the reference (PHF8 PHD finger [7]; sites T6): weaker
- binding against the reference (DIDO PHD finger [8]; sites T6): weaker
- binding against the reference (Rag2 PHD finger [9]; sites T6): weaker

Molecule: histone H3 1-20 (from UniProt P68431) H3T3phK4me3 peptide
- binding against the reference (ING1 PHD finger [3]; sites T3): weaker
- binding against the reference (Taf3 PHD finger [4]; sites T3): weaker
- binding against the reference (Rag2 PHD finger [5]; sites T3): weaker
- binding against the reference (BPTF PHD finger [6]; sites T3): weaker
- binding against the reference (PHF8 PHD finger [7]; sites T3): weaker
- binding against the reference (DIDO PHD finger [8]; sites T3): weaker
- binding against the reference (ING1 PHD finger [10]): weaker
- binding against the reference [11]: weaker
- binding against the reference (Taf3 PHD finger [12]): weaker
- binding against the reference (Rag2 PHD finger [9]; sites T3): weaker
- binding against the reference (BPTF PHD finger [13]): weaker
- binding against the reference (PHF8 PHD finger [14]): weaker
- binding against the reference (DIDO PHD finger [15]): weaker

Molecule: histone H3 (from UniProt P68431) H3T3phK4me3T6ph peptide
- binding against the reference (ING1 PHD finger [16]): weaker

Molecule: ART[Lys(Me3)]Q[pT]ARKSTG (peptide, UniProt P68431 2-13, looked up) [H3K4me3T6ph peptide (aa 1–12 of histone H3)]
- fold reduction of binding against H3K4me3 [17]: 2 fold

Molecule: ART[Lys(Me3)]QTARKSTG (peptide, UniProt P68431 2-13, looked up) [H3K4me3 peptide (aa 1–12 of H3)]
- Kd [17]: 2.5 µM
